In ChEMBL document CHEMBL3745596, “Chlorophenoxy aminoalkyl derivatives as histamine H(3)R ligands and antiseizure agents” (Bioorg Med Chem, 2016):
Calls of active or inactive are those of the source.

Tests used:
Mus musculus [1] = assay: Anticonvulsant activity in ip dosed CF1 albino mouse assessed as protection against maximal electroshock-induced seizure after 0.25 hrs; type: functional
Outline: (§1)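 Male CF-1 mice dosed ip as suspension in 0.5% methylcellulose. Corneal electrodes deliver 60 Hz alternating current, 50 mA for […], after a drop of 0.5% tetracaine HCl in 0.9% NaCl per eye. Protection means abolition of hindlimb tonic extension; scored as protected/tested, or ED50 with 95% confidence interval.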

Rattus norvegicus [2] = assay: Anticonvulsant activity in ip dosed Sprague-Dawley rat assessed as protection against maximal electroshock-induced seizure after 1 hr; type: functional
Rattus norvegicus [3] = assay: Anticonvulsant activity in ip dosed Sprague-Dawley rat assessed as protection against subcutaneous pentetrazole-induced seizure after 0.5 hrs; type: functional
Rattus norvegicus [4] = assay: Neurotoxicity in ip dosed Sprague-Dawley rat after 0.5 hrs by rotarod test; type: toxicity, organism-based; settings: in vivo
Mus musculus [5] = assay: Protective index, ratio of TD50 for ip dosed CF1 albino mouse to ED50 for ip dosed CF1 albino mouse assessed as protection against maximal electroshock-induced seizure after 0.25 hrs; type: functional
Rattus norvegicus [6] = assay: Protective index, ratio of TD50 for ip dosed Sprague-Dawley rat to ED50 for ip dosed Sprague-Dawley rat assessed as protection against maximal electroshock-induced seizure after 1 hr; type: functional
Outline: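 PI = TD50/ED50. Male CF-1 mice or male Sprague–Dawley rats given compound ip as 0.5% methylcellulose suspension. MES: 60 Hz corneal current, 50 mA mice or 150 mA rats, for […] after tetracaine eye drops; protection is abolition of hindlimb tonic extension.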

Rattus norvegicus [7] = assay: Anticonvulsant activity in Sprague-Dawley rat assessed as protection against pilocarpine-induced convulsive status epilepticus at 50 mg/kg, ip; type: functional, organism-based
Outline: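 Male Sprague Dawley rats (150–180 g) dosed ip, pilocarpine 50 mg/kg ip given; compound dosed immediately at first behavioral Stage 3 seizure or 30 min later. Number protected from Racine Stage 3 or greater seizures recorded.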

Mus musculus [8] = assay: Analgesic activity in mouse assessed as inhibition of formalin-induced paw licking behavior at 16 mg/kg, ip after 0.25 hrs; type: functional, organism-based
Outline: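 Male albino mice, ip in 0.5% methylcellulose; 0.5% formalin injected sub-dermally into right hindpaw plantar surface 0.25 h after dosing. Paw licking observed for the first 2 min of each 5-min epoch up to 40 min after dosing; cumulative licking duration compared with vehicle-pretreated group, acute and inflammatory phases.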

Histamine H3 receptor = Histamine H3 receptor (Homo sapiens, UniProt Q9Y5N1); assay: Displacement of [3H]-Nalpha-methylhistamine from human recombinant histamine H3 receptor expressed in HEK293 cells after 90 mins; type: cell-based
Mus musculus [9] = assay: Anticonvulsant activity in CF1 albino mouse assessed as protection against maximal electroshock-induced seizure at 30 mg/kg, ip after 0.5 hrs; type: functional, organism-based; outline: as §1
Mus musculus [10] = assay: Anticonvulsant activity in CF1 albino mouse assessed as protection against maximal electroshock-induced seizure at 30 mg/kg, ip after 4 hrs; type: functional, organism-based; outline: as §1
Mus musculus [11] = assay: Anticonvulsant activity in CF1 albino mouse assessed as protection against maximal electroshock-induced seizure at 100 mg/kg, ip after 0.5 hrs; type: functional, organism-based; outline: as §1
Mus musculus [12] = assay: Anticonvulsant activity in CF1 albino mouse assessed as protection against subcutaneous pentetrazole-induced seizure at 100 mg/kg, ip after 0.5 hrs; type: functional, organism-based
Outline: (§2)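 Male CF-1 mice, ip in 0.5% methylcellulose; pentetrazole at CD97 (85 mg/kg) injected subcutaneously in a loose fold of neck skin. Observed 30 min; absence of even a threshold seizure (single clonic spasm lasting at least 5 s) counted as protection. Scored protected/tested, or ED50.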

Mus musculus [13] = assay: Anticonvulsant activity in CF1 albino mouse assessed as protection against subcutaneous pentetrazole-induced seizure at 300 mg/kg, ip after 0.5 hrs; type: functional, organism-based; outline: as §2
Mus musculus [14] = assay: Neurotoxicity in CF1 albino mouse at 10 mg/kg, ip after 0.5 hrs by rotarod test; type: toxicity, organism-based; settings: in vivo
Outline: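 Rotarod neurotoxicity in male CF-1 mice dosed ip as 0.5% methylcellulose suspension: mouse placed on 1 inch knurled rod rotating at 6 rpm; toxicity when the animal falls off three times within 1 min, with other signs noted. Scored as toxic/tested at 0.5 h and 4 h.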

Mus musculus [15] = assay: Neurotoxicity in CF1 albino mouse at 30 mg/kg, ip after 0.5 hrs by rotarod test; type: toxicity, organism-based; settings: in vivo
Outline: (§3)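 Rotarod neurotoxicity in male albino CF-1 mice dosed ip with compound suspended in 0.5% methylcellulose. Animal placed on a 1 inch diameter knurled plastic rod rotating at 6 rpm. Neurotoxicity scored when the animal falls off three times within 1 min. Readout is number of animals toxic/number tested at the stated time after dosing. TD50 with 95% confidence interval from the quantitative study.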

Mus musculus [16] = assay: Neurotoxicity in CF1 albino mouse at 30 mg/kg, ip after 4 hrs by rotarod test; type: toxicity, organism-based; settings: in vivo; outline: as §3
Mus musculus [17] = assay: Neurotoxicity in CF1 albino mouse at 100 mg/kg, ip after 4 hrs by rotarod test; type: toxicity, organism-based; settings: in vivo; outline: as §3
Mus musculus [18] = assay: Neurotoxicity in CF1 albino mouse at 300 mg/kg, ip after 4 hrs by rotarod test; type: toxicity, organism-based; settings: in vivo; outline: as §3
Mus musculus [19] = assay: Neurotoxicity in CF1 albino mouse assessed as unable to grasp rotarod and death at 300 mg/kg, ip after 0.5 hrs by rotarod test; type: toxicity, organism-based; settings: in vivo
Outline: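 Male albino CF-1 mice dosed ip with compound suspended in 0.5% methylcellulose, then placed on a 1-inch knurled plastic rod turning at 6 rpm. A fall three times within 1 min counted as neurotoxicity. Observations were made at 0.5 h and 4 h after dosing. Result given as animals showing toxicity per animals tested, with the kind of toxicity recorded.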

Rattus norvegicus [20] = assay: Anticonvulsant activity in Sprague-Dawley rat assessed as protection against maximal electroshock-induced seizure at 30 mg/kg, ip after 0.5 hrs; type: functional, organism-based
Rattus norvegicus [21] = assay: Anticonvulsant activity in Sprague-Dawley rat assessed as protection against maximal electroshock-induced seizure at 30 mg/kg, ip after 1 hr; type: functional, organism-based
Rattus norvegicus [22] = assay: Anticonvulsant activity in Sprague-Dawley rat assessed as protection against maximal electroshock-induced seizure at 30 mg/kg, ip after 2 hrs; type: functional, organism-based
Rattus norvegicus [23] = assay: Neurotoxicity in Sprague-Dawley rat at 30 mg/kg, ip after 0.5 hrs by rotarod test; type: toxicity, organism-based; settings: in vivo
Outline: (§4)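 Male Sprague–Dawley rats given compound ip as a suspension in 0.5% methylcellulose, groups of four. Rotarod: 1 inch knurled rod at 6 rpm; three falls within 1 min counts as neurotoxic. Scored as number toxic/number tested at pretreatment times between 0.25 and 4 h, or at the stated time.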

Rattus norvegicus [24] = assay: Neurotoxicity in Sprague-Dawley rat at 30 mg/kg, ip after 4 hrs by rotarod test; type: toxicity, organism-based; settings: in vivo; outline: as §4
Rattus norvegicus [25] = assay: Anticonvulsant activity in Sprague-Dawley rat assessed as protection against maximal electroshock-induced seizure at 30 mg/kg, po; type: functional
Mus musculus [26] = assay: Anticonvulsant activity in CF1 albino mouse assessed as protection against 6 Hz-psychomotor-induced seizure at 30 mg/kg, ip after 0.25 to 4 hrs; type: functional, organism-based
Outline: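 Male CF-1 mice, ip suspension in 0.5% methylcellulose. Corneal stimulation 0.2 ms monopolar rectangular pulses at 6 Hz, 32 mA for 3 s via constant-current device; mice without minimal clonic phase seizure counted protected. Groups of four; read at 0.25, 0.5, 1, 2, 4 h; result as protected/tested.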

Mus musculus [27] = assay: Neurotoxicity in CF1 albino mouse at 30 mg/kg, ip after 0.25 to 4 hrs by rotarod test; type: toxicity, organism-based; settings: in vivo; outline: as §3
Mus musculus [28] = assay: Neurotoxicity in CF1 albino mouse at 60 mg/kg, ip after 1 to 4 hrs by rotarod test; type: toxicity, organism-based; settings: in vivo; outline: as §3

Sequence of Histamine H3 receptor (Q9Y5N1 whole entry): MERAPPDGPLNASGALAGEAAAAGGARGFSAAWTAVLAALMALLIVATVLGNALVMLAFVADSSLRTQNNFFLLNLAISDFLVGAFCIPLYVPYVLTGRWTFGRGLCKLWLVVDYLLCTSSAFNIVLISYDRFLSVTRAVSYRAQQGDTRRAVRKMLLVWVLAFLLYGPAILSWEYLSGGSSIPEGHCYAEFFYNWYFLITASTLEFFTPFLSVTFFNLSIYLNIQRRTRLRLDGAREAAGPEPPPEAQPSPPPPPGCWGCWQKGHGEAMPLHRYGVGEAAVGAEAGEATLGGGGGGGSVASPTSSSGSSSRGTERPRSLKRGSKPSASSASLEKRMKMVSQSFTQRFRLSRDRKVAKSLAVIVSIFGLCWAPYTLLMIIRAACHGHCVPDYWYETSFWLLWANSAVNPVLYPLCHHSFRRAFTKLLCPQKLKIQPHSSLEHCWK

Molecule `CC1CCCN(CCCCCCCOc2ccc(Cl)cc2)C1.O=C(O)C(=O)O` (centres undefined) has an ED50 (Mus musculus [1]) of 16.1 mg/kg, an ED50 (Rattus norvegicus [2]) of 13.2 mg/kg and an ED50 (Rattus norvegicus [3]) greater than 50 mg/kg. For the same molecule, the ED50 (Rattus norvegicus [4]) was 50.35 mg/kg, the “Ratio TD50/ED50” value (Mus musculus [5]) was 3 and the “Ratio TD50/ED50” value (Rattus norvegicus [6]) was 3.8. For the same molecule, the Activity (Rattus norvegicus [7]) was “inactive”, the Activity (Mus musculus [8]) was “inactive” and the Ki (Histamine H3 receptor) was 180 nM. For the same molecule, the Activity (Mus musculus [9]) was “Active”, the Activity (Mus musculus [10]) was “Active” and the Activity (Mus musculus [11]) was “Active”. For the same molecule, the Activity (Mus musculus [12]) was “inactive”, the Activity (Mus musculus [13]) was “inactive” and the Activity (Mus musculus [14]) was “Non-toxic”. For the same molecule, the Activity (Mus musculus [15]) was “Non-toxic”, the Activity (Mus musculus [16]) was “Non-toxic” and the Activity (Mus musculus [17]) was “Non-toxic”. For the same molecule, the Activity (Mus musculus [18]) was “Non-toxic”, the Activity (Mus musculus [19]) was “Toxic” and the Activity (Rattus norvegicus [20]) was “Active”. The Activity (Rattus norvegicus [21]) was “Active”, the Activity (Rattus norvegicus [22]) was “Active” and the Activity (Rattus norvegicus [23]) was “Non-toxic”. The Activity (Rattus norvegicus [24]) was “Non-toxic”, the Activity (Rattus norvegicus [25]) was 25% and the Activity (Mus musculus [26]) was “inactive”. For the same molecule, the Activity (Mus musculus [27]) was “Non-toxic” and the Activity (Mus musculus [28]) was “Non-toxic”.
